Measurements from ChEMBL document CHEMBL1144230, “Development of a second generation of inhibitors of microsomal prostaglandin E synthase 1 expression bearing the gamma-hydroxybutenolide scaffold” (Bioorg Med Chem, 2008).
The source made the active and inactive calls. The calls are words filed in the database; no cut-off is given here.

Experiments:
RAW264.7 [1] = test: Cytotoxicity against mouse RAW264.7 cells at 10 uM after 20 hrs by MTT assay; assay type: cell-based; conditions: raw264.7, 20 h
Procedure, shortened: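 RAW 264.7 macrophages (1.5 × 10⁶ cells/mL) co-incubated with 1 µg/mL E. coli 0111:B4 LPS at 37 °C for 20 h, compound added in ethanol (ethanol alone as control). Viability read by mitochondrial reduction of MTT to formazan.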

RAW264.7 [2] = test: Inhibition of LPS-stimulated PGE2 production in mouse RAW264.7 cells after 20 hrs by radioimmunoassay; assay type: functional, cell-based; conditions: RAW264.7, 20 h
Procedure, shortened: (§1)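 Murine RAW 264.7 macrophages, 1.5 × 10⁶ cells/mL, given 1 µg/mL E. coli 0111:B4 LPS at 37 °C for 20 h with compound in ethanol (vehicle ethanol 1%). Supernatant PGE₂ measured by radioimmunoassay. Mean ± SEM, n = 6. IC₅₀ from at least four significant concentrations. ANOVA then Dunnett's t-test.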

RAW264.7 [3] = test: Inhibition of LPS-stimulated PGE2 production in mouse RAW264.7 cells at 10 uM after 20 hrs by radioimmunoassay; assay type: functional; conditions: RAW264.7, 20 h; procedure, shortened: as §1
Apis mellifera = test: Inhibition of bee venom group 3 sPLA2 at 10 uM
Procedure, shortened: (§2)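 Radiometric sPLA2 assay with membranes of E. coli CECT 101 labelled by growth with [3H]oleic acid, then autoclaved. Enzyme in Tris–HCl, 1 mM CaCl2, pH 7.5, preincubated 5 min at 37 °C with compound in ethanol (vehicle 1%), then 15 min with the labelled membranes. Released radioactivity counted. Percent inhibition versus vehicle control, mean ± SEM, n = 6.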

[4] = target: T1, Phospholipase A2, membrane associated (Homo sapiens) (UniProt P14555); test: Inhibition of human synovial recombinant group 2A sPLA2 at 10 uM
T1 sequence (whole entry): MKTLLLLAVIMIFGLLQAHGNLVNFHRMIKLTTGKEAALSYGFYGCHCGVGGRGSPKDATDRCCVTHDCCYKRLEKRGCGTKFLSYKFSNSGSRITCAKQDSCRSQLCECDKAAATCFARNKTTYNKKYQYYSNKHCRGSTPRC
Procedure, shortened: (§3)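 Compound tested at 10 µM in ethanol (vehicle 1%). Enzyme preincubated 5 min at 37 °C in Tris–HCl, 1 mM CaCl₂, pH 7.5, then incubated 15 min with [³H]oleate-labelled, autoclaved E. coli CECT 101 membranes. Released radioactivity counted. Percent inhibition versus vehicle control, mean ± SEM, n = 6. Enzymes: human recombinant synovial group IIA; porcine pancreatic group IB.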

Sus scrofa = organism: Sus scrofa; test: Inhibition of pig pancreas group 1B sPLA2 at 10 uM; procedure, shortened: as §3
Naja naja = test: Inhibition of Naja naja venom group 1A sPLA2 at 10 uM; procedure, shortened: as §2
RAW264.7 [5] = test: Inhibition of LPS-stimulated COX2 expression in mouse RAW264.7 cells by Western blot; assay type: functional, cell-based
Procedure, shortened: (§4)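 Cells were RAW 264.7 at 1.5 × 10⁶ cells/mL, 18 h with LPS 1 µg/mL and compound at 1 or 10 µM; dexamethasone as reference. Lysis in HEPES pH 8.0 buffer with protease/phosphatase inhibitors, spin 10,000g 15 min 4 °C. COX-2 taken from total fraction, mPGES-1 from microsomal fraction. 50 µg protein per lane on SDS–15% PAGE, PVDF, polyclonal antibodies (COX-2 1/1000, mPGES-1 1/200). β-actin loading control. Bands expressed relative to LPS control. Two experiments.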

RAW264.7 [6] = test: Inhibition of LPS-stimulated microsomal prostaglandin E synthase 1 expression in mouse RAW264.7 cells by Western blot; assay type: functional, cell-based; procedure, shortened: as §4
RAW264.7 [7] = test: Inhibition of LPS-stimulated COX2 expression in mouse RAW264.7 cells at 10 uM by Western blot; assay type: functional, cell-based; procedure, shortened: as §4
RAW264.7 [8] = test: Inhibition of LPS-stimulated microsomal prostaglandin E synthase 1 expression at 10 uM in mouse RAW264.7 cells by Western blot; assay type: functional, cell-based; procedure, shortened: as §4

Structure (SMILES)	Cytotoxicity (RAW264.7 [1]) [%]	IC50 (RAW264.7 [2]) [µM]	inhibition at 10 µM (RAW264.7 [3]) [%]	inhibition (Apis mellifera) [%]	inhibition [4] [%]	inhibition (Sus scrofa) [%]	inhibition (Naja naja) [%]	Activity (RAW264.7 [5])	Activity (RAW264.7 [6])	Activity (RAW264.7 [7])	Activity (RAW264.7 [8])
O=C1OC(O)C(c2csc3ccccc23)=C1Br (stereo not drawn)	0	1.8	72.2								
CCc1c(CC(N)=O)c2cc(OCCCP(=O)(O)O)ccc2n1Cc1ccccc1				2.4	96.3	36.9	7.9				
CCCCc1ccc(C2=C(c3ccc(-c4ccc(CCCC)cc4)cc3)C(O)OC2=O)cc1 (stereo not drawn)	0	4.59	58.7	2.8	4.4	0	2.6	inactive	Dose-dependent effect		
O=C1OC(O)C(c2cccc(-c3ccc(Oc4ccccc4)cc3)c2)=C1Br (stereo not drawn)	0		51	5.3	2.4	0	5.8				
O=C1OC(O)C(c2cccc(-c3ccc4ccccc4c3)c2)=C1c1ccc2ccccc2c1 (stereo not drawn)	8.6	0.84	79.6	2.8	14.8	0	2	inactive	Dose-dependent effect		
O=C1OC(O)C(c2cccc(-c3ccc4ccccc4c3)c2)=C1Br (stereo not drawn)	18.6		66.8	0	0	0	0				
O=C1OC(O)C(c2cccc(-c3csc4ccccc34)c2)=C1c1cccc(-c2csc3ccccc23)c1 (stereo not drawn)	4.1	3.23	69.2	4	2.4	8.3	3.6	inactive	Dose-dependent effect		
O=C1OC(O)C(c2cccc(-c3csc4ccccc34)c2)=C1Br (stereo not drawn)	0		33.6	13.9	30	28.6	11.7				
CCCCc1ccc(-c2ccc(C3=C(Br)C(=O)OC3O)cc2)cc1 (stereo not drawn)	5.5	2.24	62.2	3.5	0	0	0	inactive	Dose-dependent effect		
O=C1OC(O)C(c2cccc(-c3ccc(Oc4ccccc4)cc3)c2)=C1c1cccc(-c2ccc(Oc3ccccc3)cc2)c1 (stereo not drawn)	0		22.2	6	10.6	10.2	16.6				
C[C@@H]1C[C@H]2[C@@H]3CCC4=CC(=O)C=C[C@]4(C)[C@@]3(F)[C@@H](O)C[C@]2(C)[C@@]1(O)C(=O)CO										Active	Active
O=C1OC(O)C(c2ccc(-c3ccc(-c4ccccc4)cc3)cc2)=C1Br (stereo not drawn)	1.2	3.61	73.1	0	12.1	0	0	inactive	Dose-dependent effect		
